Only some compounds are listed: those with a hit (about 2.6% of all), similar ones and a draw of the others.
CHT PAM: CHT positive allosteric modulators, primary screen, cell-based, membrane potential dye, choline EC20; B-score at 10 µM; actives 0.49% (n = 310,000); High affinity choline transporter 1 (Homo sapiens), Q9GZV3; AID 488977, 2010; CHT-expressing cells; active compounds read high; LV-AA mutant CHT in HEK293 cells;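 active = initial fluorescence not abnormally high and integrated response B-score, plate-corrected, over 3 SD above library mean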
Target sequence (Q9GZV3 whole entry, looked up): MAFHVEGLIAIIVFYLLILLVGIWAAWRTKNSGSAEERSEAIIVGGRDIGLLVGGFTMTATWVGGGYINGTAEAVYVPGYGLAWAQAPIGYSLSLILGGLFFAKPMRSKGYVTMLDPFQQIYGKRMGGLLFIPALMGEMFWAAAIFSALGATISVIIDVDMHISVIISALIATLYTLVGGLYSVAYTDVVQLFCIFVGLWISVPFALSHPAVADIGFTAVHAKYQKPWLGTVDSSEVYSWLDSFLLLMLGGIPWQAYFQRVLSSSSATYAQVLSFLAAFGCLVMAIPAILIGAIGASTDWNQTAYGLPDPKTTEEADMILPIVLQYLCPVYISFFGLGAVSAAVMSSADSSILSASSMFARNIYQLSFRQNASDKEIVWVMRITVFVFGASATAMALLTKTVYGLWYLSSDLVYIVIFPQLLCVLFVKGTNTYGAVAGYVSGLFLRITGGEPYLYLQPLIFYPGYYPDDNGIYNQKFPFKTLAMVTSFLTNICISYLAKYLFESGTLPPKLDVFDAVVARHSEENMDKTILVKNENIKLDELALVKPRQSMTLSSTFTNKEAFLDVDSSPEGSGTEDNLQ
PolyA inh: polyadenylation inhibitors in yeast reporter cells, primary screen, luminescence, S. cerevisiae; actives 0.02% (n = 300,000); S. cerevisiae SKY197-pL101 polyadenylation reporter, beta-gal luminescence; efflux-impaired pdr1/pdr3 knockout yeast; score 100 = 6 SD above DMSO; AID 1875, 2009; activity score, % at 12 µM;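 active = lowest replicate activity score at least 50, where 100 means six control SD above control mean; inconclusive = lowest score under 50 but half or more replicates reach 50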;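 note: yeast exposed to compound for 9 h at 30 °C; higher score means more reporter readthrough which indicates perturbed polyadenylation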
CHT block: inhibitors of human choline transporter CHT | High affinity choline transporter 1 (Homo sapiens), Q9GZV3 | CHT-expressing cells, membrane potential dye, choline response; active compounds read low | B-score at 10 µM | actives 0.86% (n = 310,000);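 active = B-score over 3 SD under the library average, and starting fluorescence ratio not unusually high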;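 note: choline stimulus applied at its EC90 after an EC20 pre-addition; B-score computed on integrated fluorescence ratio after choline addition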
T cruzi inh: inhibitors of intracellular T. cruzi growth, primary screen, luminescence, NIH3T3 host cells | inhibition, % (concentration not given with the values) | AID 1885, 2009 | actives 1.4% (n = 300,000) | T. cruzi beta-gal in NIH3T3, 90 h;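 active = mean inhibition across valid replicates above about 55%, limit read from the data; inconclusive = mean below that limit but half or more replicates reach it; inactive = mean below it, under half of replicates reach it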;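 note: signal also drops with host cell toxicity which is not excluded here; higher percent means less beta-gal luminescence so fewer parasites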
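Read-out: Parasite load inhibition, % | Test system: Mouse NIH/3T3 fibroblasts infected with β-gal-expressing T. cruzi Tulahuen C4 | Amount: 5,000 cells/well | Medium: DMEM, 2% fetal bovine serum | Signal: GalScreen β-gal luminescence, detergent lysis, 60 min | Timing: 3 h attach, ≥90 h co-culture | Also added: Tulahuen C4 trypomastigotes, 5000/well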
CHT inh conf: CHT inhibitors, confirmation, cell-based, membrane potential dye, duplicate. CHT activity remaining % of control (active compounds read low), % at 10 µM. AID 493221, 2011. shares compounds with CHT block. actives 70% (n = 2,400). CHT-expressing cells, choline membrane potential dye; LV-to-AA substituted CHT, HEK293 cells;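 active = choline transporter activity left, mean of duplicates at 10 µM, below buffer-only control mean minus 3 SD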;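 note: depolarization triggered by choline at its EC90 following an EC20 pre-addition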
HEK293 CHT ctr: membrane potential effects in parental HEK293, counter-screen for CHT inhibitor project, cell-based, membrane potential dye; choline response; active = decrease or increase beyond buffer ±3SD; membrane potential ratio readout (active if shifted either direction beyond buffer ±3SD; no single direction) at 10 µM; actives 4% (n = 2,400); AID 493222, 2011; shares compounds with CHT block;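 note: parental cells lack the transporter so any hit is non-specific; ratio is peak minus trough fluorescence over baseline after EC90 choline challenge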
Of the large screens only hits and unclear results are named; the others gave an inactive call (follow-up assays come after a bar, where shown).

COc1ccc2c(C(=O)c3ccc(C)cc3)n(Cc3ccc(C(N)=O)cc3)[n+]([O-])c2c1	none (no result: PolyA inh, T cruzi inh)
CSc1ccc(CN2CCN(Cc3ccc([N+](=O)[O-])cc3)CC2)cc1	T cruzi inh 66
Cc1ccc(CNc2ncc(-c3ccccc3)n2C)o1	CHT block -5.1 | CHT inh conf 34% | HEK293 CHT ctr inactive
CC(C)C(=O)n1nc(-c2cccnc2)nc1NCc1cccs1	none
CC(=O)c1ccc(Nc2nc(NCCO)nc(OC(C(F)(F)F)C(F)(F)F)n2)cc1	CHT block -5.14 | CHT inh conf 66.3% | HEK293 CHT ctr inactive
CC(=O)Cc1nsc(NC(=O)c2cccc(F)c2)n1	none
O=C(Nc1nc(-c2ccccc2)cs1)c1ccc(=O)[nH]c1	CHT block -6 | CHT inh conf 70% | HEK293 CHT ctr inactive
S=c1[nH]nc(-c2ccco2)n1/N=C/c1cccc(Cl)c1	none
Cc1ccc(NC(=S)NNC(=O)C2CC2c2ccc(C)cc2)cc1 (stereo not given)	CHT block -5.5 | CHT inh conf 58% | HEK293 CHT ctr inactive
O=C(NNC(=S)NC1CCCCC1)c1ccccc1O	CHT block -5 | CHT inh conf 53% | HEK293 CHT ctr inactive
O=C(Nc1cc(F)ccc1F)C1CCCN(c2ncnc3c2nc2n3CCCCC2)C1 (stereo not given)	CHT block -6.01 | CHT inh conf 46.1% | HEK293 CHT ctr inactive
COc1ccc(C[C@H](C)NC[C@@H](O)c2ccc(O)c(NC=O)c2)cc1	none
Cc1ccc[n+](CC(=O)Nc2cc(C(F)(F)F)ccc2N2CCOCC2)c1	CHT block -8 | CHT inh conf 25% | HEK293 CHT ctr inactive
CCCCC1C(=O)CC[C@H]2[C@@H]1CC(=O)[C@@H]2C/C=C\CCCC(=O)O (stereo not given in full)	CHT block -5.5 | CHT inh conf 34% | HEK293 CHT ctr inactive
O=[N+]([O-])c1ccc(CN2CCCCCC2)cc1	none
COc1cc(O)c(C(CC(=O)N2CCN(c3ccccc3)CC2)c2ccc(N(C)C)cc2)c(OC)c1 (stereo not given)	CHT block -11 | CHT inh conf inactive | HEK293 CHT ctr inactive
COC(=O)NNC(=S)NCc1ccc(C)cc1	CHT block -6.69 | CHT inh conf inactive | HEK293 CHT ctr inactive
CCOC(=O)N1CCC(Nc2ncnc3c2cnn3-c2ccc(C)cc2C)CC1	CHT block -6.9 | CHT inh conf inactive | HEK293 CHT ctr inactive
CCn1cc(CNC(=O)c2cc(COc3ccc(F)cc3F)on2)cn1	none | CHT inh conf 69% | HEK293 CHT ctr inactive
C=CCn1c(CSc2nc3ccccc3s2)nnc1SCC(=O)NCc1ccccc1	CHT block -5.6 | CHT inh conf 62% | HEK293 CHT ctr inactive
CS(=O)(=O)Nc1cccc2cccnc12	none (no result: PolyA inh, T cruzi inh)
COc1ccc(N(CCN2C(=O)c3ccccc3C2=O)C(=O)c2cccc([N+](=O)[O-])c2)cc1	none
CC(CN1CCN(Cc2ccccc2)CC1)c1ccccc1 (stereo not given)	none
CCOc1ccc2nc(NC(=O)c3ccccn3)sc2c1	none
Cc1cccc(C(=O)NC(=S)NNC(=O)Cc2ccccc2)c1	CHT block -6.7 | CHT inh conf 52% | HEK293 CHT ctr inactive
CCCn1c(=O)c2ccccc2n2c(SCCOc3ccccc3)nnc12	CHT block -6.2 | CHT inh conf inactive | HEK293 CHT ctr inactive
O=C(Nc1nc2nccc(-c3ccccc3)n2n1)c1ccccc1	none
CC(/C=C1\SC(=S)N(NS(=O)(=O)c2ccccc2)C1=O)=C\c1ccccc1	CHT block -5.8 | CHT inh conf 55% | HEK293 CHT ctr inactive
CC(OC(=O)COc1ccc(Nc2ccccc2)cc1)C(=O)N(C)c1ccccc1 (stereo not given)	none
CC1=NN(c2ccccc2)C(=O)/C1=C/c1c(O)n(-c2ccc(F)cc2)[nH]c1=O	CHT block -5.9 | CHT inh conf 54% | HEK293 CHT ctr inactive
CN(C)c1ccc(NC(=O)CN2CCN(S(=O)(=O)c3cc(Cl)ccc3Cl)CC2)cc1	none
CCn1c(=O)n(CC)c2cc(S(=O)(=O)N3CCc4ccccc43)ccc21	CHT block -5.9 | CHT inh conf 44% | HEK293 CHT ctr inactive
CCCCCC(=O)c1ccc(O)cc1O	CHT block -6.1 | CHT inh conf 55% | HEK293 CHT ctr inactive
COc1ccc(OC)c(NC(=O)COC(=O)CSc2ccc(Cl)cc2)c1	none
CS(=O)(=O)n1nc(OC(=O)c2cc(Br)ccc2Cl)cc1N	none
CCn1c2ccccc2c(=O)c2ccccc21	CHT block -8.2 | CHT inh conf 15% | HEK293 CHT ctr inactive
NC(=O)c1nsc(C(=O)N(c2ccc3c(c2)OCCO3)C(C(=O)NCC2CCCO2)c2ccc(F)cc2)c1N (stereo not given)	none
COc1cccc(CN2CCCC(C(=O)c3ccc4c(c3)OCO4)C2)c1OC (stereo not given)	CHT block -12 | CHT inh conf inactive | HEK293 CHT ctr inactive
Cc1nc(SC2CC(=O)N(c3cc(Cl)cc(Cl)c3)C2=O)nc2c1CCCC2 (stereo not given)	PolyA inh inconclusive, CHT block -9.2 | CHT inh conf 57% | HEK293 CHT ctr inactive
O=Nc1c2cc(-c3ccccc3)[nH]nc-2c2ccccc12	none (no result: CHT PAM, CHT block)
CCCc1cc(C(=O)NNC(=S)NC(C)c2ccccc2)cs1 (stereo not given)	CHT block -6.2 | CHT inh conf 18% | HEK293 CHT ctr inactive
COc1ccc(Oc2ccc(NC(=O)c3ccccc3C)cc2)cc1	none
Cc1cc(C(=O)Cn2ncc(Cl)c(Cl)c2=O)c(C)n1CC(F)(F)F	CHT block -5.61 | CHT inh conf 44.5% | HEK293 CHT ctr inactive
COCCNC(=S)NNC(=O)c1cc(C2CC2)nc2ccccc12	none
CCOC(=O)C1CCN(c2nc(-c3ccccc3)nc3c2oc2ccccc23)CC1	none
O=C(O)CC1=C(Nc2ccccc2)C(=O)N(c2ccccc2)C1c1ccc(Br)cc1 (stereo not given)	CHT block -5.94 | CHT inh conf 24.6% | HEK293 CHT ctr inactive
CC1(C)Oc2ccc(C(=O)NNC(=O)Nc3ccccc3)cc2NC1=O	none
COc1ccccc1/C=C\C(=O)NCC(=O)N/N=C(/C)c1cccc([N+](=O)[O-])c1	none
CSc1nc(N)n2nc(-c3ccccc3)cc2n1	none
